# Screens: PubChem, several laboratories
# HTR2A ag = activates the mouse 5-HT2A serotonin receptor; CHO-K1 mHTR2A beta-arrestin complementation, luminescence; percent of 30 µM serotonin response; activation, % at 7.6 µM; 0.66% of 360,000 active; AID 624169;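 active = activation above a run cutoff, the mean activation of all tested compounds plus 3 SD, cut at about 14% in these data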;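 note: 0% = plate median of compound wells and 100% = 30 µM serotonin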
# T cell HTS = T cell immune modulation candidate; 2C CD8+ T cell-vesicle binding, flow cytometry; hits give low values; 0.068% of 330,000 active; response (vesicle binding), % at 7 µM; AID 2052;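 active = response, share of CD8 T cells binding vesicles, and their 90th percentile fluorescence all below set limits, cut at about 80% in these data, passing the limit was not always enough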;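 note: values below 100% mean blocked vesicle binding to the CD8+ T cells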
#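 Assay system: 2C TCR transgenic mouse naive CD8+ T cells, MACS-purified | Read-out: CD8+ gate FL2 mean fluorescence as % of same-row positive control | Signal: High-throughput flow cytometry with anti-B7-1 and anti-CD8 staining | Timing: Binding step 1.5 h, 37 °C, antibody labelling 20 min, ice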
# PP1 inh = PP1-alpha (human) inhibition in PP5 counter-screen. AID 2235. inhibition, % at 6.7 µM. P62136. 0.9% of 320,000 active. purified PP1alpha, OMFP fluorescence;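 active = inhibition above the mean inhibition of all tested compounds plus 3 SD, computed separately for each screening campaign, cut at about 15% in these data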
# JMJD2C inh = human JMJD2C demethylase inhibition. 0.069% of 330,000 active. GST-JMJD2C(1-420) H3K9me3 demethylation, DELFIA europium. Q9H3R0. inhibition, % at 2.35 µM;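 active = more than half of a compound's replicate wells show inhibition beyond 50%, single wells judged on their own value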;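 note: signal counts dimethyl H3K9 product captured on neutravidin plate; 0% = median of DMSO wells and 100% = 0.3 times that DMSO median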
# Target sequence (Q9H3R0 1-420 limits assumed): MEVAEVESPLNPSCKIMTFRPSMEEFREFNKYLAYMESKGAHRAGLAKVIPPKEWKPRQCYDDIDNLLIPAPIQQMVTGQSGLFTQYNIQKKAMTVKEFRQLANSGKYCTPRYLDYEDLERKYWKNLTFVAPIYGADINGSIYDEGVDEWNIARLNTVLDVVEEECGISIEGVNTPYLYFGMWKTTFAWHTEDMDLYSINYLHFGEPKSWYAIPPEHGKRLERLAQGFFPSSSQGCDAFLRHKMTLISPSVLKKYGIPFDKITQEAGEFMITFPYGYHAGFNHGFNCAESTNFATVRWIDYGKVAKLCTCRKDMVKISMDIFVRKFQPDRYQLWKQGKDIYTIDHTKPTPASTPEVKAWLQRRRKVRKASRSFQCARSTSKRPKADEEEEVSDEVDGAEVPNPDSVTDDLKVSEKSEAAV
# PP5 inh = inhibitors of human protein phosphatase 5 (PP5); purified PP5c, OMFP substrate fluorescence; inhibition, % at 6.7 µM; P53041; 0.18% of 320,000 active; AID 1987;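 active = inhibition above the campaign's mean inhibition across all tested compounds plus 3 SD, cut at about 9.5% in these data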;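 note: 0% = DMSO only and 100% = 100 µM cantharidin control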
# OPRM1 ag = activates human mu opioid receptor in HTR2A counterscreen | shares compounds with HTR2A ag | U2OS OPRM1 beta-arrestin PathHunter, luminescence; DMSO 0%, DAMGO 9.3 µM 100% | activation, % at 9.3 µM | 5.3% of 2,300 active | AID 624380;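 active = mean activation above the mean of DMSO-only wells plus 3 SD, cut at about 0.5% in these data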
# m5-HT2A ag conf = mouse HTR2A agonism confirmed; shares compounds with HTR2A ag; CHO-K1 PathHunter beta-arrestin recruitment, luminescence; DMSO 0%, 30 µM serotonin 100%; activation, % at 7.6 µM; 19% of 2,300 active; AID 624381;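 active = mean activation across triplicates above the hit threshold derived in the original primary screen, cut at about 15% in these data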
# Starred values were filed as active, the others as inactive; i = inactive; ? = inconclusive; . = no result shown. Rows were chosen to be rich in hits. Some 1.7% of all compounds tested hit in one or more screens of this group.
SMILES,HTR2A ag,T cell HTS,PP1 inh,JMJD2C inh,PP5 inh,OPRM1 ag,m5-HT2A ag conf
Cn1cc(-c2csc(C(O)c3ccccc3)n2)cn1 (configuration not stated),1,.,.,.,.,.,.
Cc1cccc(C(=O)NC2=NCCS2)c1,0,159,-4,2,2,.,.
COc1ccc(/C(O)=C2/C(=O)C(=O)N(CCCN3CCOCC3)C2c2ccc(C(C)C)cc2)cc1 (configuration not stated),15*,194,.,-2,.,0,2
CC(C)C(C(=O)NCc1ccccc1)N1CCN(c2ccccc2F)CC1 (configuration not stated),-6,.,.,.,.,.,.
O=C(Cc1ccc(NC(=O)C2CCCN(C(=O)C3CCC3)C2)cc1)Nc1ccc(C(=O)N2CCOCC2)cc1 (configuration not stated),17*,.,.,.,.,0,1
COc1ccc(C2/C=C\CN(C(=O)C3CCCCC3)CC(=O)N2Cc2ccc(F)cc2)cc1 (configuration not stated),3,.,1,1,3,.,.
Cc1ccccc1-n1ccnc1SCC(=O)O,17*,452,-6,-2,0,-1,-5
Cc1cc([N+](=O)[O-])ccc1NCc1cccc2ccccc12,-2,435,3,4,1,.,.
C=CCOc1ccc(C(=O)n2cc(C(=O)OC)c3ccccc32)cc1,-2,421,-1,-1,1,.,.
CCCOc1ccc(-c2c(C(=O)N/N=C/c3ccc(C)cc3)nnn2-c2nonc2N)cc1,-3,423,2,2,2,.,.
O=C(NCC(c1ccco1)N1CCN(c2ccccc2F)CC1)c1cccs1 (configuration not stated),10,269,-7,?,0,.,.
CCOC(=O)[C@]12CCCC=C1N(Cc1ccccc1)C(=O)[C@H](CC(=O)NCc1cccc(C(F)(F)F)c1)C2,-3,.,.,.,.,.,.
O=C(c1ccccc1C(=O)N1CCN(c2ccccc2)CC1)N1CCN(c2ccccc2)CC1,22*,575,0,-2,1,-1,-9
O=C(c1cc(-c2ccco2)on1)N1CCN(c2ccccc2)CC1,30*,418,5,12,0,0,-1
CCCCNS(=O)(=O)c1ccc(NS(=O)(=O)c2c(C)cc(C)cc2C)cc1,18*,120,6,-4,6,0,13
COc1ccc(NC(=O)c2ccc(CN3CCN(c4ccccc4)CC3)cc2)cc1,5,400,4,1,1,.,.
COCCCN1C(=O)C(=O)/C(=C(/O)c2ccc(S(=O)(=O)N3CCOCC3)cc2)C1c1ccc(C)cc1 (configuration not stated),18*,168,1,-2,3,0,-4
CN(CC(=O)O)c1ccc(C(F)(F)F)cc1[N+](=O)[O-],-2,.,.,-3,.,.,.
CCc1nnc(NC(=O)CCC(=O)N2CCN(Cc3ccc(Cl)cc3)CC2)s1,0,243,1,31,1,.,.
Cc1cc(C)c(OCC(=O)NCC2COc3ccccc3O2)c(C)c1 (configuration not stated),24*,342,8,24,5,0,17*
Cc1ccc(CN2CCN(c3ncccn3)CC2)o1,30*,367,-5,-12,0,-1,60*
Cc1cc(NN)nc(NS(=O)(=O)c2ccc(Cl)cc2)n1,16*,416,3,-6,0,0,7
Nc1ncnc(Nc2ccc(F)cc2)n1,-2,190,-4,2,0,.,.
COc1ccc(CN2CCC(CO)(CCOc3ccccc3)CC2)cc1C,-8,192,0,7,0,.,.
Cc1ccc(Nc2ncnc(N)n2)cc1,23*,0,-5,2,0,0,-2
SMILES,HTR2A ag,T cell HTS,PP1 inh,JMJD2C inh,PP5 inh,OPRM1 ag,m5-HT2A ag conf
O=C1NC[C@@H](Cc2cccc3ccccc23)N(CC2(c3ccccc3)CC2)C1=O,16*,304,10,3,2,-1,-2
O=S(=O)(NC1=NCCCCC1)c1ccc(Cl)cc1Cl,14*,277,3,-6,4,0,-2
COc1ccc(-c2c[n+](CC(=O)c3ccccc3)c3n2CCCCC3)cc1,-2,175,-2,2,1,.,.
O=C(Nc1ccc(Cc2ccncc2)cc1)c1cc([N+](=O)[O-])ccc1N1CCOCC1,-1,124,-4,3,-4,.,.
Cc1cccc(N2C(=O)C(Oc3ccc(Cl)cc3Cl)C2C(=O)O)c1C (configuration not stated),5,427,3,0,0,.,.
COc1ccc(-c2cc(C)no2)cc1S(=O)(=O)NCCCN1CCN(c2ccccc2)CC1,17*,409,-1,1,0,0,26*
Cn1c(N)c(C(=O)/C=C/c2ccccc2)c(=O)[nH]c1=O,26*,40,-3,23,2,-1,-4
O=C(Cc1cccs1)NCc1ccco1,-3,206,0,0,-1,.,.
O=C(Nc1ccc2nc(-c3ccccc3)[nH]c2c1)c1ccco1,3,667,0,-3,2,.,.
CC1(C)CC(=O)C/C(=N\NC(=S)NCc2ccccc2)C1,17*,361,-5,12,-1,-1,-5
CCc1nc2ccc(C(=O)N3CCN(S(=O)(=O)CC)CC3)cn2c1N(C)Cc1cccs1,17*,.,.,.,.,-1,-4
O=C(Nc1ccc2nc3n(c(=O)c2c1)CCCCC3)C(=O)N1CCN(c2ccccc2)CC1,-2,218,0,-4,2,.,.
Cc1cc(C(F)(F)F)nc(-n2cc(-c3ccccc3)nn2)n1,-5,352,-2,16,0,.,.
CCOC(=O)C1(C)CCCCCN1C(=O)c1snnc1C (configuration not stated),9,.,.,.,.,.,.
CC(C)Cn1c(N)c(C(=O)CSc2n[nH]c(N)n2)c(=O)n(C)c1=O,25*,292,0,.,1,-1,-3
Cc1cc(C(F)(F)F)nc(SCC(=O)NC2CCCCC2)n1,6,879,-1,18,2,.,.
CC(C)(C)OC(=O)NCCCC[C@H](NC(=O)c1nc[nH]c1C(=O)NC(c1ccccc1)c1ccccc1)C(=O)OC(C)(C)C,5,.,11,3,3,.,.
